The text below walks through data of ChEMBL document CHEMBL1138351, “Small, potent, and selective diaryl phosphonate inhibitors for urokinase-type plasminogen activator with in vivo antimetastatic properties” (J Med Chem, 2007).

Each structure is given as a SMILES string.

In data set [1] the target is Urokinase-type plasminogen activator (Rattus norvegicus, UniProt P29598). Briefly: Inhibition of rat uPA.
The target in data set [2] is Plasminogen (Rattus norvegicus, UniProt Q01177). Nature of the data set: Inhibition of rat plasmin.
Data set [3] concerns the target Prothrombin (Rattus norvegicus, UniProt P18292). Nature of the data set: Inhibition of rat thrombin.
The target in data set [4] is Prothrombin (Homo sapiens, UniProt P00734). Nature of the data set: Inhibition of human thrombin. The method in brief:
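Human plasma thrombin was assayed at 37 °C in Tris pH 8.3. […] Initial rate was read at 405 nm, in duplicate. IC50 was obtained from a four-parameter logistic fit.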

Data set [5] is described as follows: Chemical stability assessed as half life of hydrolysis at pH 4. Type of data set: physicochemical. Conditions: buffer.
A short description of data set [6]: Chemical stability assessed as half life of hydrolysis at pH 8.8. It counts as physicochemical. Conditions: buffer.
The nature of data set [7]: Antimetastatic activity against Brown Norwegian rat bearing BN472 tumor assessed as reduction of interpectoral lymph node weight at 1 mg/kg, ip administered once daily after 4 days of tumor transplantation for 17 to 18 days relative to control. Type of data set: functional. More on the design: scale not given: the % may be the effect or the level left. Conditions: route intraperitoneal.

For data set [8], the system named is Rattus norvegicus. Nature of the data set: Toxicity in Brown Norwegian rat bearing BN472 tumor assessed as increase in lung weight at 1 mg/kg, ip administered once daily after 4 days of tumor transplantation for 17 to 18 days relative to control. Type of data set: organism-based. More on the design: dose 1 mg/kg, route intraperitoneal. Conditions: in vivo. The method in brief:
(§1)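 Orthotopic BN472 breast tumour model in rats. Daily i.p. dosing at 0.1 or 1 mg/kg started on day 4 and ran 17–18 days, with vehicle-only i.p. controls. Side effects were assessed from body weight and the weights of several organs, compared with controls.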

Data set [9] concerns Rattus norvegicus. Nature of the data set: Toxicity in Brown Norwegian rat bearing BN472 tumor assessed as increase in uterus weight at 0.1 mg/kg, ip administered once daily after 4 days of tumor transplantation for 17 to 18 days relative to control. Conditions: in vivo. It counts as organism-based. More on the design: dose 0.1 mg/kg, route intraperitoneal. The method in brief: as §1

In data set [10] the test system is Rattus norvegicus. Briefly: Toxicity in Brown Norwegian rat bearing BN472 tumor assessed as decrease in spleen weight at 1 mg/kg, ip administered once daily after 4 days of tumor transplantation for 17 to 18 days relative to control. Type of data set: organism-based. More on the design: dose 1 mg/kg, route intraperitoneal; scale not given: the % may be the effect or the level left. The settings on record: in vivo. The method in brief:
as §1

Data set [11] concerns Rattus norvegicus. Briefly: Toxicity in Brown Norwegian rat bearing BN472 tumor assessed as decrease in liver weight at 0.1 mg/kg, ip administered once daily after 4 days of tumor transplantation for 17 to 18 days relative to control. Conditions: in vivo. The arrangement: dose 0.1 mg/kg, route intraperitoneal; scale not given: the % may be the effect or the level left. It counts as organism-based. The method in brief: as §1

The subject of data set [12] is Rattus norvegicus. Nature of the data set: Toxicity in Brown Norwegian rat bearing BN472 tumor assessed as decrease in liver weight at 1 mg/kg, ip administered once daily after 4 days of tumor transplantation for 17 to 18 days relative to control. More on the design: dose 1 mg/kg, route intraperitoneal; scale not given: the % may be the effect or the level left. It counts as organism-based. The settings on record: in vivo. The method in brief:
as §1

Chain of Urokinase-type plasminogen activator (P29598 20-177 limits assumed): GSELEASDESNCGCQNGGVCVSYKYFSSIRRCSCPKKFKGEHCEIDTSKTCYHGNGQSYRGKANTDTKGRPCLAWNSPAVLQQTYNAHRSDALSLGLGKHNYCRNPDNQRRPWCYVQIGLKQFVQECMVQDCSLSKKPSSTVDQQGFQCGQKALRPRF
Chain of Urokinase-type plasminogen activator (P29598 179-432 limits assumed): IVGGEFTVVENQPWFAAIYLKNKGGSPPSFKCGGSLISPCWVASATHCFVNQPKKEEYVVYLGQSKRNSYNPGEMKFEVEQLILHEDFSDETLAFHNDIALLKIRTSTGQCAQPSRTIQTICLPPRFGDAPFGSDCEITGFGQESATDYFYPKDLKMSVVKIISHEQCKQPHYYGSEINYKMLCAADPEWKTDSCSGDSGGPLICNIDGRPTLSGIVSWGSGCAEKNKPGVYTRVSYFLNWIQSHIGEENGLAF
Chain of Plasminogen (Q01177 97-581 limits assumed): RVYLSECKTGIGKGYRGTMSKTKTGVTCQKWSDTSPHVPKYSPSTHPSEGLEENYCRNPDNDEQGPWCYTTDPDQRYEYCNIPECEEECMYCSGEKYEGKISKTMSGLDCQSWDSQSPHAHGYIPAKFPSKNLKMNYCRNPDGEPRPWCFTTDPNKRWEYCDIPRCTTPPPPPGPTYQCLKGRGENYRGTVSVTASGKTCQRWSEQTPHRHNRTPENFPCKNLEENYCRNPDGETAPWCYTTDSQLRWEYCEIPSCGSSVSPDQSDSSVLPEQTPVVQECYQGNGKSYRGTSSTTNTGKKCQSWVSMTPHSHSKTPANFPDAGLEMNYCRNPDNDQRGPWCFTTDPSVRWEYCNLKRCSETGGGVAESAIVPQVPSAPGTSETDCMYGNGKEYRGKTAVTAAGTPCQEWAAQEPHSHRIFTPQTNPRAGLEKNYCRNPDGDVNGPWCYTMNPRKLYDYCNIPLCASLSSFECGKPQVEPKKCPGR
Chain of Plasminogen (Q01177 582-812 limits assumed): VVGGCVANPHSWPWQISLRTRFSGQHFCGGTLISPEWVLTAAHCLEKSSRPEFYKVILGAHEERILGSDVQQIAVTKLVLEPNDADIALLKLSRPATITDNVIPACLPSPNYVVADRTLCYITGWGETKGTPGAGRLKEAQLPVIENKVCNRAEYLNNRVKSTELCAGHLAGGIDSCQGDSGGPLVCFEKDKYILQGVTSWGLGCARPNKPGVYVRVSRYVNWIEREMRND

One may read the IC50 as the point on the concentration scale where inhibition reaches its midpoint. What is called half-life is the time in which the quantity being followed falls by half. As for `COC(=O)NC(Cc1ccc(NC(=N)N)cc1)P(=O)(Oc1ccc(NC(C)=O)cc1)Oc1ccc(NC(C)=O)cc1` (configuration not stated), the IC50 in data set [1] was found to be 24.5 nM; in data set [2], 2200 nM; in [3], 45000 nM; in [4], 1130 nM. The half-life in data set [5] is > 336 h; in data set [6], 3 h. For the same molecule, the Activity in [7] is 6%; in data set [8], 7%; in data set [9], 16%; in data set [10], 10%; in data set [11], 2%; in data set [12], 8%.
